The values below come from publication PMC3574193 (Journal of medicinal chemistry, 2013).

Data set [1] concerns the target T1, extracellular TG2 in T84 enterocytic cells (Homo sapiens, UniProt P21980).
T1 sequence (P21980 1-687): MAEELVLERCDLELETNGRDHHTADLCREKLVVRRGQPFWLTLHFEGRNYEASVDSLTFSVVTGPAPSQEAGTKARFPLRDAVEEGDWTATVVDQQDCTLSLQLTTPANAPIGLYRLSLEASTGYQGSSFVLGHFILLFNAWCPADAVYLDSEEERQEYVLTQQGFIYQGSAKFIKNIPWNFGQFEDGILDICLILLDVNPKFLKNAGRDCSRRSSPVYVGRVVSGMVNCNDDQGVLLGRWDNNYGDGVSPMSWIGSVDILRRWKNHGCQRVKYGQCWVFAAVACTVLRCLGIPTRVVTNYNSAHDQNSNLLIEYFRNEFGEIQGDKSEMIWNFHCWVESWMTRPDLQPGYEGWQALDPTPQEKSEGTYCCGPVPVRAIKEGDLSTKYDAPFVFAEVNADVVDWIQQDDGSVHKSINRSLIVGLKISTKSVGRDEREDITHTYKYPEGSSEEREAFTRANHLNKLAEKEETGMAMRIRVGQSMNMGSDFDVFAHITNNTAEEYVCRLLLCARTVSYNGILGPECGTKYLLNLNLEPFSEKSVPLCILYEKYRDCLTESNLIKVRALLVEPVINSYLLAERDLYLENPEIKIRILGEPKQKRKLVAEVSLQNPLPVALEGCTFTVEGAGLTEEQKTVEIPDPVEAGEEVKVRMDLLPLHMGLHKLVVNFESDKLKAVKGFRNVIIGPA
Description: Trx-mediated TG2 activation in T84 enterocytic cells. In kind it is cell-based. As to conditions: 25 µM ERW1041E.

The target in data set [2] is T2, human Trx W31A mutant (Homo sapiens, UniProt P10599, W31A).
T2 sequence (P10599 1-105 W31A): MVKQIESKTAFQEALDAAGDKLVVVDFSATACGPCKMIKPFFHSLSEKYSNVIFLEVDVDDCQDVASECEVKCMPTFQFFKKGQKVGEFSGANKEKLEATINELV
Description: In vitro thioredoxin activity assay with W31A mutant. In kind it is biochemical. The following applies: W31A mutant of human Trx. A digest of the protocol:
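Pre-reduced enzyme was desalted by spin column, quantified by A280 and used within 2 h. It was reacted with test compound, 10 µM each, in 0.1 M phosphate-citrate pH 6.0 at room temperature. Aromatic product accumulation was fitted exponentially for kinh/Ki.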

Data set [3] can be described thus: Preliminary half-life studies in rats. In kind it is in vivo. The following applies: data not shown.
The conditions of data set [4]: cited from earlier work.

Entries after “also recorded” stand apart in the source; their conditions may differ.

Turning to `O=C(NC[C@@H]1CC(Br)=NO1)[C@@H]1CCCN1C(=O)OCc1cnc2ccccc2c1` [ERW1041E, (S)-quinolin-3-ylmethyl 2-((((S)-3-bromo-4,5-dihydroisoxazol-5-yl)methyl)carbamoyl)pyrrolidine-1-carboxylate], the “effect on Trx mediated 5BP incorporation” value in data set [1] was “fully suppressed; also recorded: completely blocked”.

`CCC(C)SSc1nc2ccccc2[nH]1` (stereo not shown) [Compound 14, 2-(sec-butyldisulfanyl)-1H-benzo[d]imidazole]: the “kinh/Ki with W31A Trx” value in data set [2] worked out at 23700 M⁻¹ s⁻¹.

As to `CCC(C)SSc1ncc[nH]1` (stereo not shown) [Compound 1, 2-(sec-butyldisulfanyl)-1H-imidazole], the half-life in rats entry in data set [3] is recorded as “short half-life”. The half-life in humans entry in data set [4] was “extremely short half-life”.
